Molecules are shown by their SMILES.

Test system in the first test: not listed separately
Description: In vitro inhibitory concentration against Trypsin (serine protease).
Details: not given
The gist of the method: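 Trypsin counter-screen run with 9 nM enzyme and 200 μM substrate.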
The term IC50 denotes the concentration needed to halve the response being measured. Low readings indicate inhibition by little substance, high ones a need for much substance. The compound `O=C1C(=O)N(Cc2cc3ccccc3s2)c2c(Br)cccc21` gave an IC50 of 362 µM.

`O=C1C(=O)N(Cc2cc3ccccc3s2)c2ccc(I)cc21` registered a concentration for half-maximal inhibition (IC50) of 243 µM.

The next test deals with T1, Replicase polyprotein 1a (Severe acute respiratory syndrome-related coronavirus, UniProt P0C6U8). Description: In vitro inhibitory concentration against SARS coronavirus main protease (SARS CoV 3C-like protease) at 20 uM.
Details: not given
The gist of the method:
(§1)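 FRET assay with 50 nM 3CLpro preincubated 10 min at room temperature with inhibitor at 20 μM in pH 7.5 Tris–HCl/NaCl/EDTA/DTT/β-ME buffer. Percent inhibition was taken from the initial velocity.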
In turn, `O=C1C(=O)N(CC2COc3ccccc3O2)c2ccc(I)cc21` (stereo not given) gave an IC50 of 13.5 µM.

Test system in a further test: not listed separately
Description: In vitro inhibitory concentration against Papain (cysteine protease). Also on record: species or system Carica papaya.
Details: not given
The compound `O=C1C(=O)N(Cc2cc3ccccc3s2)c2c(Br)cccc21` had an IC50 of 103 µM.

On to `O=C1C(=O)N(Cc2cc3ccccc3s2)c2ccc(I)cc21`, for which the IC50 was determined as 87.2 µM.

A further test concerns the target Replicase polyprotein 1a (Severe acute respiratory syndrome-related coronavirus) (UniProt P0C6U8). Kind of test: In vitro percent inhibition against SARS coronavirus main protease (SARS CoV 3C-like protease) at 20 uM.
Details: not given
An outline of the steps: as §1
A word on the inhibition: it is the drop in the measured response relative to a control, in per cent. Read a high inhibition as strong suppression. Consider `O=C1C(=O)N(Cc2cc3ccccc3o2)c2ccc([N+](=O)[O-])cc21`, for which the inhibition is 24%.

For the compound `CC(C)NC(=O)c1ccc(CN2C(=O)C(=O)c3cc(I)ccc32)s1`, the inhibition came to 47%.

In turn, `COc1ccc2c(c1)C(=O)C(=O)N2Cc1cc2ccccc2o1` displayed an inhibition of 13%.

The compound `Nc1cccc2c1N(Cc1cc3ccccc3s1)C(=O)C2=O` gave an inhibition of 31%.

On to `COc1ccc2c(c1)C(=O)C(=O)N2Cc1cc2ccccc2s1`, for which the inhibition is 27%.

Take `O=C1C(=O)N(Cc2cc3ccccc3s2)c2c(Cl)ccc(Cl)c21`: the inhibition was 46%.

`Cc1cc2c(c([N+](=O)[O-])c1)N(Cc1cc3ccccc3s1)C(=O)C2=O`: the inhibition was 39%.

Compound `Nc1ccc2c(c1)C(=O)C(=O)N2CC(=O)c1cc2ccccc2s1` returned an inhibition of 40%.

Compound `Cc1noc(C)c1CN1C(=O)C(=O)c2cc(C(N)=O)ccc21` had an inhibition of 25%.

In turn, `O=C(Nc1ccc(F)cc1F)c1ccc(CN2C(=O)C(=O)c3cc(I)ccc32)s1` yielded an inhibition of 32%.

For the compound `Cc1cc2c(c([N+](=O)[O-])c1)N(CC(=O)c1cc3ccccc3s1)C(=O)C2=O`, the inhibition was 40%.

In the case of `O=C(NC1CCCCC1)c1ccc(CN2C(=O)C(=O)c3cc(I)ccc32)s1`, the inhibition came out at 36%.

`O=C(Nc1ccc(F)cc1)c1ccc(CN2C(=O)C(=O)c3cc(I)ccc32)s1`: the inhibition turned out to be 46%.

A further test has as its target T1, Replicase polyprotein 1a. Description: In vitro inhibitory concentration against SARS coronavirus main protease (SARS CoV 3C-like protease).
Details: not given
The compound `O=C1C(=O)N(Cc2cc3ccccc3s2)c2ccccc21` had an IC50 of 13.1 µM.

As for `O=C1C(=O)N(Cc2ccc(F)cc2Cl)c2ccc(I)cc21`, 9.4 µM corresponded to half-maximal inhibition (IC50).

In turn, `O=C1C(=O)N(C/C=C/c2cc3ccccc3s2)c2ccc(I)cc21` displayed an IC50 of 23.5 µM.

In turn, `O=C(Nc1ccc(Cl)cc1)c1ccc(CN2C(=O)C(=O)c3cc(I)ccc32)s1` gave a 50% inhibitory concentration (IC50) of 12.6 µM.

As for `O=C1C(=O)N(Cc2cc3ccccc3s2)c2c1cccc2[N+](=O)[O-]`, inhibition was half-maximal at 2 µM (IC50).

`O=C1C(=O)N(Cc2cc3ccccc3s2)c2cccc(Cl)c21` came in with an IC50 of 11.2 µM.

Regarding `O=C1C(=O)N(Cc2cc3ccccc3s2)c2ccc(F)cc21`, the half-maximal inhibitory concentration (IC50) was determined as 4.82 µM.

Compound `Cc1noc(C)c1CN1C(=O)C(=O)c2cc(C#N)ccc21` returned an IC50 of 7.2 µM.

`O=C1C(=O)N(Cc2ccc(C(=O)N3CCCCC3)s2)c2ccc(I)cc21`: the IC50 came to 17.5 µM.

On to `O=C1C(=O)N(Cc2cc3ccccc3s2)c2ccc(I)cc21`, for which 0.95 µM corresponded to half-maximal inhibition (IC50).

Another test addresses T1, Replicase polyprotein 1a. Kind of test: In vitro inhibitory concentration SARS coronavirus main protease (SARS CoV 3C-like protease).
Details: not given
The compound `O=C1C(=O)N(Cc2cc3ccccc3s2)c2c(Br)cccc21` registered a 50% inhibitory concentration (IC50) of 0.98 µM.

For another test, the target named is Replicase polyprotein 1a (Severe acute respiratory syndrome-related coronavirus) (UniProt P0C6U8). Kind of test: In vitro percent inhibition against SARS coronavirus main protease (SARS CoV 3C-like protease). Conditions: concentration not given here. The gist of the method: as §1
`O=C1C(=O)N(Cc2cc3ccccc3o2)c2ccc(I)cc21` gave an inhibition of 13%.

(Values after ChEMBL document CHEMBL1139624, “Synthesis and evaluation of isatin derivatives as effective SARS coronavirus 3CL protease inhibitors” (Bioorg Med Chem Lett, 2005).)
